{"data": "Assay results collected from several papers", "MTNR1A": "Melatonin receptor type 1A (MTNR1A, Homo sapiens, UniProt P48039)", "note": "Each line is one published result; the experiments were not run side by side."}
{"SMILES": "COc1ccc2cccc(C(CO)CNC(=O)CF)c2c1 (centres unmarked)", "target": "MTNR1A", "assay": "cAMP, agonist, TR-FRET", "test system": "CHO-K1", "conditions": "20 min", "quantity": "Emax", "result": "93%"}
{"SMILES": "CCN(CC)CCCC[C@H](NC(=O)[C@H](CC(C)C)NC(=O)[C@H](C)NC(=O)[C@H](Cc1ccccc1)NC(=O)c1ccc(C(C)(C)C)cc1)C(=O)N[C@@H](CO)C(=O)OC", "target": "MTNR1A", "assay": "ligand displacement, radioligand", "conditions": "10 µM", "quantity": "remaining binding", "result": "92.1%"}
{"SMILES": "COc1ccc2[nH]cc(CCNC(=O)CI)c2c1", "target": "MTNR1A", "assay": "cAMP, agonist, TR-FRET", "test system": "CHO-K1", "conditions": "20 min", "quantity": "Emax", "result": "103%"}
{"SMILES": "COc1ncccc1-c1cnn2ccc(N3CCN(C(=O)OC(C)C)CC3)nc12", "target": "BMP-2-inducible protein kinase (BMP2K, Homo sapiens, UniProt Q9NSY1)", "assay": "binding, competition with immobilised ligand", "conditions": "1 µM", "quantity": "remaining binding", "result": "3.5%"}
{"SMILES": "Nc1ncc(-c2nc(N3CCOCC3)nc(N3CCOCC3)n2)c(C(F)F)n1", "target": "Aurora kinase A (AURKA, Homo sapiens, UniProt O14965)", "assay": "binding, competition with immobilised ligand", "conditions": "10 µM", "quantity": "remaining binding", "result": "52%"}
{"SMILES": "Cc1nn(C)cc1-c1nc2c(N3CCN(Cc4ccc(Cl)cc4)CC3)c(Cl)cnc2[nH]1", "target": "Tyrosine-protein kinase receptor Tie-1 (TIE1, Homo sapiens, UniProt P35590)", "assay": "binding, competition with immobilised ligand", "conditions": "1 µM", "quantity": "remaining binding", "result": "47%"}
{"SMILES": "C#Cc1n[nH]c2c(-c3cn(C(C)c4ccccn4)c(=O)[nH]c3=O)cc(F)cc12 (centres unmarked)", "target": "Myotonin-protein kinase (DMPK, Homo sapiens, UniProt Q09013)", "assay": "enzyme activity, inhibitor", "conditions": "1 µM", "quantity": "inhibition", "result": "1.2%"}
{"SMILES": "COCc1c(-c2cc3cc(C)cc(OC)c3s2)c2c(N)ncnn2c1CN1CCNC(=O)C1", "target": "5-hydroxytryptamine receptor 2C (HTR2C, Homo sapiens, UniProt P28335)", "assay": "ligand displacement, radioligand", "conditions": "10 µM", "quantity": "inhibition", "result": "30%"}
